In the library only some 3.7% were active in any assay of this set; here they are far more common.
hERG protect = hERG (human) protection from proarrhythmic block; activation (rescue from dofetilide block), less the hit threshold, % at 10 µM; Q12809; actives 0.51% (n = 310,000); CHO-hERG, FluxOR thallium flux, dofetilide IC70 present;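 active = activation above the mean of controls blocked by dofetilide plus 5 SD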;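 note: thallium influx through hERG after potassium depolarization seen as dye fluorescence rise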
Kir21 block = inhibitors of mouse Kir2.1 inward-rectifier potassium channel. P35561. AID 1672. B-score at 10 µM. HEK293-Kir2.1, FluxOR thallium flux fluorescence; stronger effect = lower value. actives 0.85% (n = 310,000);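 active = fluorescence ratio B-score at or below minus 3 SD of library scores, with starting-brightness B-score within 2 SD, cut at about -4.2 in these data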;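 note: channel flux triggered by added potassium and thallium sulfate stimulus; B-score of peak minus minimum fluorescence over baseline after thallium stimulus; more negative B-score means stronger Kir2.1 block with less thallium influx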
KCNK3 inh = human KCNK3 channel inhibition, primary screen | O14649 | CHO-KCNK3 thallium flux, FluxOR fluorescence; stronger effect = lower value | B-score at 10 µM | actives 0.84% (n = 340,000);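 active = B-score under library mean minus 4 SD, starting fluorescence ratio at most library mean plus 5 SD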;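 note: more negative B-score means stronger inhibition of thallium flux through KCNK3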
Target sequence (O14649 whole entry, looked up): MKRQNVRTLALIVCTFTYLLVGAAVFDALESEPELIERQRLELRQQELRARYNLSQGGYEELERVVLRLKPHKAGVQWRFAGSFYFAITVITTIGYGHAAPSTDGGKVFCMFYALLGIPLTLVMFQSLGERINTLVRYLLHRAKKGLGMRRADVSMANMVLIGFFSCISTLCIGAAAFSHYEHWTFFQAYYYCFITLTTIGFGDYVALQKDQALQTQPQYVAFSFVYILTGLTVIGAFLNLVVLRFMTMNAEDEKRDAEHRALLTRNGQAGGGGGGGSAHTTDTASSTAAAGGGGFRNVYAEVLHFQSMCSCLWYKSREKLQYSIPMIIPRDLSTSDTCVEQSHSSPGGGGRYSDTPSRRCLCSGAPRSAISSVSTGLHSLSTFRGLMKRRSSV
KCNQ1 act = potentiators or activators of human KCNQ1 potassium channel. actives 0.35% (n = 310,000). P51787. B-score at 10 µM. CHO-K1 KCNQ1, thallium flux FluxOR fluorescence; stronger effect = higher value. AID 2648;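 active = fluorescence ratio B-score, a plate-corrected score, at least three library SD, with initial intensity B-score within 5 SD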
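Material: CHO-K1 cells stably expressing KCNQ1. Medium: assay buffer for compound exposure, DMSO matched across wells. Reagent: K+/Tl+ depolarizing stimulus. Compound dosing: single-concentration screen. Times: 37 °C overnight plating, 90-min dark dye load, 20-min compound pretreatment. Technique: FluxOR Tl+ flux fluorescence.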
KCNQ1 block = blocks the human KCNQ1 potassium channel | P51787 | CHO-K1 KCNQ1, FluxOR thallium flux fluorescence; stronger effect = higher value | B-score at 10 µM | actives 1.3% (n = 310,000);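 active = compounds whose thallium flux B-score, printed positive for inhibition, exceeds three library SD while starting fluorescence stays within three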;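 note: channel opened by potassium depolarization with thallium stimulus after 20 min compound exposure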
KCNK9 block = inhibitors of human KCNK9 two-pore domain potassium channel. HEK293 KCNK9, FluxOR thallium flux fluorescence; stronger effect = lower value. B-score at 10 µM. actives 1.2% (n = 310,000);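 active = ratio B-score over 3 SD below the library mean, with starting fluorescence within 5 SD of its mean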;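 note: negative B-score means less thallium flux so channel inhibition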
Each line names hits and unclear results; the compound was inactive in the other large screens.

CCOC(=O)c1cc(NC(=O)Cc2ccc(S(=O)(=O)N3CCOCC3)s2)cc(C(=O)OCC)c1	KCNQ1 block 7
C=C(C)COc1ccc(-c2[nH]ncc2Oc2ccccc2OCC)c(O)c1	none
CCOC(=O)C1=C(CC)Nc2ccccc2N=C1NC(=O)CCNC(C)=O	none
COc1ccc(CNCc2ccc3ccccc3c2)c(OC)c1	Kir21 block -8.5
O=C(NNC(=S)NC(=O)c1ccc(Br)cc1)c1cccc([N+](=O)[O-])c1	KCNQ1 act 21
CCn1c(C)nnc1SCC(=O)NC1CCCC1	none
O=[N+]([O-])c1ccc(Nc2ccc3ccccc3c2)nc1	hERG protect 5.5
Cc1ccc(NC(=O)CSCC(=O)OCc2cc(=O)oc3cc(O)ccc23)c(C)c1	none
Cc1nn(-c2ccccc2)c(N)c1Sc1ccccc1[N+](=O)[O-]	none
C/C(=N\NC(=O)c1ccco1)c1ccc(NC(=O)C(F)(F)F)cc1	none
Cc1cccc(NC(=S)N/N=C2\CC(C)(C)Oc3ccc(O)cc32)c1	hERG protect 6.5
COC(=O)Cc1c[nH]c2cccc(OCC(O)CN(Cc3ccc([N+](=O)[O-])cc3)C(C)(C)C)c12 (stereo unspecified)	KCNK9 block -7.8
O=C(CNC(=O)c1ccc(Cl)c([N+](=O)[O-])c1)NCC1CCCO1 (stereo unspecified)	none
O=C(Nc1ccc(N2CCOCC2)cc1)c1ccc(COc2ccccc2)cc1	none
COC(=O)c1ccc(S(=O)(=O)NCc2ccccn2)n1C	none
O=C1C=C(NCc2ccccc2)c2ccccc2C1=O	KCNQ1 act 12
Cc1ccc(OCC(O)CNC2CCCC2)cc1C (stereo unspecified)	none
COc1cc2c(cc1OC)C1=CC(=O)C(=O)N1C(C)(C)C2	KCNQ1 block 12
COc1cccc(/C=N/Nc2ncnc(Cl)c2N)c1O	none
Cc1nn(-c2ccccc2)c(Cl)c1/C=C1\SC(=S)NC1=O	hERG protect 18.9, KCNQ1 act 28
O=C(CN1CCN(CC(=O)Nc2cccc(F)c2)CC1)NCC1(N2CCOCC2)CCCCC1	none (no result: hERG protect, Kir21 block, KCNQ1 act, KCNQ1 block, KCNK9 block)
COc1ccc(S(=O)(=O)Nc2c(C)nc3nc[nH]n3c2=O)cc1	none
CN(C)CCN(C(=O)c1ccc2ccccc2c1)c1nc2c(F)cccc2s1	none
CN1CCN(C(CNC(=O)Nc2ccc(Cl)cc2)c2ccc(F)cc2)CC1 (stereo unspecified)	KCNQ1 block 6
O=C1/C(=C/c2cccs2)CCC/C1=C\c1cccs1	none
CC(C)(CNC(=O)c1cccc(S(=O)(=O)Nc2ccc(SC(F)F)cc2)c1)N1CCOCC1	none (no result: hERG protect, Kir21 block, KCNQ1 act, KCNQ1 block, KCNK9 block)
CCOCC(O)CNc1ccccc1 (stereo unspecified)	hERG protect 5.4
Cc1c(Nc2cc(N3CCOCC3)c3nonc3c2[N+](=O)[O-])c(=O)n(-c2ccccc2)n1C	none (no result: KCNK3 inh)
O=C(NCc1ccc(OC(F)(F)F)cc1)C12CN(Cc3ccccc3)CC1C(c1cccc([N+](=O)[O-])c1)=NO2 (stereo unspecified)	none
CC1CN(C(=O)CCC(=O)N2CCOCC2)c2ccccc2O1 (stereo unspecified)	none
OCC[C@@H]1NCc2cc(CO)cc(-c3ccccc3)c21	KCNK3 inh -9.93 (no result: hERG protect, Kir21 block, KCNQ1 act, KCNQ1 block, KCNK9 block)
CC(C)(C)C(=O)NC(=S)NNC(=O)c1sc2ccccc2c1Cl	hERG protect 34, KCNQ1 act 49
COCCNC(=O)C(c1ccc(C)cc1)N(C(=O)CCC(=O)Nc1ccccn1)c1ccc(C)cc1 (stereo unspecified)	none
NC(=O)c1ccc(C2SCC(=O)N2CCc2ccccc2)cc1 (stereo unspecified)	none (no result: hERG protect, Kir21 block, KCNQ1 act, KCNQ1 block, KCNK9 block)
O=C(c1ccc(Cl)cc1)N1CCN=C1c1ccccc1	Kir21 block -4.5
O=C(Cn1c(CO)nc2ccccc21)NCCc1ccccc1	hERG protect 7.3
COc1ccc(S(=O)(=O)N2CCOC23CCN(S(=O)(=O)c2ccc(Cl)cc2)CC3)cc1	none
CCOC(=O)c1c(C)[nH]c(C(=O)N/N=C/c2cc([N+](=O)[O-])ccc2O)c1C	KCNQ1 block 9
CC1(C)Cc2c(C#N)c(NC3CCCCC3)nc(-c3ccco3)c2CO1	KCNQ1 block 6
O=C(NCCCN1CCCC1=O)c1cccc(S(=O)(=O)N2CCN(c3ccccc3)CC2)c1	none
COc1ccc(NC(C)=O)cc1CNC(=O)CN1CCOCC1	none
CCOC(=O)c1ccc(/C=C2/C=C(c3ccccc3)N(c3ccc(Cl)c(C(=O)O)c3)C2=O)cc1	KCNQ1 block 11
COc1ccc(-c2c[n+](CC(=O)OC3CC(C)CCC3C(C)C)c3n2CCC3)cc1 (stereo unspecified)	Kir21 block -5.2
CCc1ccc(C(=O)N2CCN(c3ccc(NC(=O)c4cccnc4)cc3)CC2)cc1	none
CCOC(=O)c1cc(-c2csc(COc3ccccc3)n2)on1	none
CCCN(CCC)C(=O)C(c1ccccc1)C1(O)CCCCC1 (stereo unspecified)	KCNK3 inh -8.9 (no result: hERG protect, Kir21 block, KCNQ1 act, KCNQ1 block, KCNK9 block)
Cc1cc(N2CCN(c3cccc(C)c3C)CC2)nc(-c2ccccc2)n1	KCNK9 block -6.6
COc1ccc(-c2nc(-c3ccccc3)c(-c3cc([N+](=O)[O-])ccc3C)[nH]2)cc1O	KCNQ1 block 7, KCNK9 block -10.3
CCOc1cc2c(cc1O)C(=NOC)CC1C2CCC2(C)C(O)CCC12 (stereo unspecified)	none (no result: hERG protect, Kir21 block, KCNQ1 act, KCNQ1 block, KCNK9 block)
O=C(COc1ccc(-c2ccccc2)cc1)N/N=C/c1cc(O)ccc1Br	KCNQ1 block 11
Cc1cc(NC(=O)Nc2cccc(C(F)(F)F)c2)n(C)n1	KCNQ1 block 6
Cc1cc(S(=O)(=O)N2CCOCC2)c(C)s1	none
CCOc1ccc(C(=O)Nc2ccccc2C(=O)O)cc1	hERG protect 7.5
CC(NCCC1(Cc2ccccc2Cl)CCOC(C)(C)C1)c1cccs1 (stereo unspecified)	Kir21 block -4.9
CN(c1cccc(NC(=O)CN(c2ccc(Cl)c(Cl)c2)S(=O)(=O)c2ccccc2)c1)S(C)(=O)=O	none
COc1cc(/C=C2/NC(=O)N(CC(=O)Nc3ccc(C)cc3)C2=O)ccc1Oc1ccc([N+](=O)[O-])cn1	none
COc1ccc(OCC(=O)Nc2cc(NC(=O)COc3ccc(OC)cc3)cc(C(=O)O)c2)cc1	none
Fc1ccc(CN2CCCN(Cc3nc(-c4ccc5c(c4)OCO5)no3)CC2)cc1	Kir21 block -6.8
CN1CCN(S(=O)(=O)c2ccc(N(C)Cc3c(F)cccc3Cl)nc2)CC1	none (no result: hERG protect, Kir21 block, KCNQ1 act, KCNQ1 block, KCNK9 block)
COCCn1cnnc1SCC(=O)Nc1cccc(S(=O)(=O)N(C)c2ccccc2)c1	none
N#C/C(=C\c1ccc(O)c([N+](=O)[O-])c1)c1nc2ccccc2s1	KCNQ1 block 6
Cc1cccc(CSc2nnc([C@@H]3CCCN3C(=O)OC(C)(C)C)o2)c1	Kir21 block -6
CCOC(=O)C1CCN(S(=O)(=O)c2cccc3nonc23)CC1	hERG protect 14.4

Screening results (PubChem)
